Measured values from different studies.
Target: Cyclin-dependent kinase 8 (CDK8, Homo sapiens, UniProt P49336)

SMILES | assay | conditions | remaining binding
O=C(c1ccc(Nc2nccc(-c3cc4ccccc4s3)n2)cc1)N1CCC(N2CCCC2)CC1 | binding, competition with immobilised ligand | 1 µM | 91%
CC1CCCN1c1nccc(-c2cnn3ncccc23)n1 (centres unmarked) | binding | 1 µM | 100%
C[C@@]1(Cc2ccc(C#N)cc2)C(=O)N(c2cc(Cl)cc(Cl)c2)c2ncc(C(=O)NC3(c4nc(C5CCC5)no4)CC3)n21 | cell-free assay, competition with immobilised ligand | 1 µM | 100%
COc1ncc2cc3ccccc3nc2c1C#N | cell-free assay, competition with immobilised ligand | 5 µM | 100%
FC(F)(F)Oc1cccc(-c2cnc3ccc(-c4ccncc4)nn23)c1 | cell-free assay, competition with immobilised ligand | 5 µM | 12%
F[C@@H]1CCN(c2nccc(-c3cnn4ncccc34)n2)C1 | binding | 1 µM | 100%
O=C(c1ccc(Nc2ncc(Cl)c(-c3ccc(Cl)s3)n2)cc1)N1CCC(N2CCCC2)CC1 | binding, competition with immobilised ligand | 1 µM | 100%
Cc1cc(NC(=O)c2cccc(S(F)(F)(F)(F)F)c2)cc(-n2ccn3nc(-c4cccnc4)cc23)c1 | cell-free assay, competition with immobilised ligand | 1 µM | 86.2%
O=C(NCCCN1CCOCC1)c1ccc(Nc2nccc(-c3cc4ccccc4s3)n2)cc1 | binding, competition with immobilised ligand | 1 µM | 79%
O=C(NCC1CCOCC1)c1n[nH]cc1NC(=O)c1c(F)cccc1F | binding, competition with immobilised ligand | 1 µM | 100%
C[C@H]1CCN(c2nccc(-c3cnn4ncccc34)n2)C1 | binding | 1 µM | 100%
COc1cnc(Nc2cccc(S(N)(=O)=O)c2)nc1N1CCN(c2ccccc2)C(=O)C1 | binding, competition with immobilised ligand | 1 µM | 93%
CN(C)c1ncnc(-c2ccc3nc(Nc4cc(CN5CCN(C(=O)CC(F)(F)F)CC5)ccn4)[nH]c3c2)c1Cl | cell-free assay, competition with immobilised ligand | 1 µM | 90%
c1cnn2ncc(-c3ccnc(N4CCC45COC5)n3)c2c1 | binding | 1 µM | 100%
O=C(NS(=O)(=O)c1ccc(NCC2CCOCC2)c([N+](=O)[O-])c1)c1ccc(N2CCN(Cc3ccc(C(F)(F)F)cc3-c3ccc(Cl)cc3)CC2)cc1Oc1cnc2[nH]ccc2c1 | cell-free assay, competition with immobilised ligand | 1 µM | 100%
CN(C)c1ncc(F)c(-c2cnn3ncccc23)n1 | binding | 1 µM | 87%
O=C1NC(c2ccccn2)Sc2ccccc21 (centres unmarked) | cell-free assay, competition with immobilised ligand | 1 µM | 78%
N[C@H]1CCN(c2nccc(-c3cnn4ncccc34)n2)C1 | binding | 1 µM | 100%
CO[C@@H](C)c1c(Nc2ccc([C@H](N(C)C(=O)C3CCS(=O)(=O)CC3)C(F)(F)F)cc2)cnc2cc(Cl)nn12 | binding, competition with immobilised ligand | 1 µM | 39%
Nc1ncc2c(n1)-c1c([nH]c3ccc(C#CC4CC4)cc13)CCCC2 | binding, competition with immobilised ligand | 1 µM | 100%
